From the M2OR odorant receptor database
Changes are numbered by the printed parent chain.

Columns and labels:
Details in all cases: stereoisomer not certain
[1] = biological target: T1, OR51B5 (Homo sapiens) (UniProt Q9H339)
T1 sequence (whole entry): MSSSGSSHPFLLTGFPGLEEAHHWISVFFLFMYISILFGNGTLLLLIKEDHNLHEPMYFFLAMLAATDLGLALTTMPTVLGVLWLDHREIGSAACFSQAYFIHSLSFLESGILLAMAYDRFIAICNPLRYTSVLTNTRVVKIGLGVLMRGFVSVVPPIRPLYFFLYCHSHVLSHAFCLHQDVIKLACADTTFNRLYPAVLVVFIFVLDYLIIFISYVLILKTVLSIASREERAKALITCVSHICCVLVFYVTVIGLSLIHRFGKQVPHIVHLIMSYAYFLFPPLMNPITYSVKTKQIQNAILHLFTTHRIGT
Procedure, shortened: (§1)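 Each entry records the cell line, G-protein, co-transfected protein and tags used. Methods varied with the source, often transient luciferase assays in mammalian cell lines. A receptor–molecule pair is called responsive (active) if the original authors judged its signal statistically different from baseline and non-responsive (inactive) otherwise.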

[2] = biological target: T2, OR4N4 (Homo sapiens) (UniProt Q8N0Y3)
T2 sequence (whole entry): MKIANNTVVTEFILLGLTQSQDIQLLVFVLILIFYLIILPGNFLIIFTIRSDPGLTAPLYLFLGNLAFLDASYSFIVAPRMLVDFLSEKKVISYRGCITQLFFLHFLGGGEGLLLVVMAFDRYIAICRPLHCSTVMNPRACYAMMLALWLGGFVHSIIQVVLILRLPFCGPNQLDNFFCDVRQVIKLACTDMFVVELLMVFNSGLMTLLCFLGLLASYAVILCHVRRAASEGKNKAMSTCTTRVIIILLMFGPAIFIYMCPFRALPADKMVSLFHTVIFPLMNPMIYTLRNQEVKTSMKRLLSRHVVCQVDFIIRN
Procedure, shortened: as §1

[3] = biological target: T3, OR4N5 (Homo sapiens) (UniProt Q8IXE1)
T3 sequence (whole entry): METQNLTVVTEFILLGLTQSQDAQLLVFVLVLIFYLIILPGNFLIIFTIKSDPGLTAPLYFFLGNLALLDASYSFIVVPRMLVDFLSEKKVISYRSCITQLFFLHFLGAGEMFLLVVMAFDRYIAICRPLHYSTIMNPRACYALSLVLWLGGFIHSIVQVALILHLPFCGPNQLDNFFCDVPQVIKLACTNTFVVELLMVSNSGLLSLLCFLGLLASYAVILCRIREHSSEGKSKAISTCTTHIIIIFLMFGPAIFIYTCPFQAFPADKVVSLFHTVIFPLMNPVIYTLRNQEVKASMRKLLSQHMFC
Procedure, shortened: as §1

[4] = biological target: T4, OR4P4 (Homo sapiens) (UniProt Q8NGL7)
T4 sequence (whole entry): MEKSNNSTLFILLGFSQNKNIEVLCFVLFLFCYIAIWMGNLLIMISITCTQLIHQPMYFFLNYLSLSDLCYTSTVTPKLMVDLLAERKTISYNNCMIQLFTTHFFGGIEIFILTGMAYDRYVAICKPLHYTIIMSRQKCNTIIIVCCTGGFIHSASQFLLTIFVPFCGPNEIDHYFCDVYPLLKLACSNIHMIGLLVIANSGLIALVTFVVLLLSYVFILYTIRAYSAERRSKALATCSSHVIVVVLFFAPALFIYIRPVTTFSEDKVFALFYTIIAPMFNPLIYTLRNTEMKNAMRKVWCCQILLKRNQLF
Procedure, shortened: as §1

[5] = biological target: T5, OR4Q3 (Homo sapiens) (UniProt Q8NH05)
T5 sequence (whole entry): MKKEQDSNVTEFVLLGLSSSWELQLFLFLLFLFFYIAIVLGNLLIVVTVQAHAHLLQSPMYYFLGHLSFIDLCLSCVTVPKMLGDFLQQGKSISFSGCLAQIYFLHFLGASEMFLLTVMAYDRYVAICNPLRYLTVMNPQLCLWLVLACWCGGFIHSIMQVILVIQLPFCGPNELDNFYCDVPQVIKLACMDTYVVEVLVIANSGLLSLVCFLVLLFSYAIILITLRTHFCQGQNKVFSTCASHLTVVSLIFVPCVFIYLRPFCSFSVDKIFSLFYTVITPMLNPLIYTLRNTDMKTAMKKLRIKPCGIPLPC
Procedure, shortened: as §1

[6] = biological target: T6, OR4S1 (Homo sapiens) (UniProt Q8NGB4)
T6 sequence (whole entry): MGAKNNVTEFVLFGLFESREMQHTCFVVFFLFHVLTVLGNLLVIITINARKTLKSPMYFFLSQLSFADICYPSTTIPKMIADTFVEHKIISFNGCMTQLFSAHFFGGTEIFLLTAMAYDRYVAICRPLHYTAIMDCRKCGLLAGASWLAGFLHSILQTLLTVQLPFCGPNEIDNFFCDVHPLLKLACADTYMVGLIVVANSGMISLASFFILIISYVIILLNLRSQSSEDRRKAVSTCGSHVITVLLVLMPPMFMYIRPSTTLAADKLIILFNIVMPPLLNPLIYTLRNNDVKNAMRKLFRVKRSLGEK
Procedure, shortened: as §1

[7] = biological target: T7, OR4S2 (Homo sapiens) (UniProt Q8NH73)
T7 sequence (whole entry): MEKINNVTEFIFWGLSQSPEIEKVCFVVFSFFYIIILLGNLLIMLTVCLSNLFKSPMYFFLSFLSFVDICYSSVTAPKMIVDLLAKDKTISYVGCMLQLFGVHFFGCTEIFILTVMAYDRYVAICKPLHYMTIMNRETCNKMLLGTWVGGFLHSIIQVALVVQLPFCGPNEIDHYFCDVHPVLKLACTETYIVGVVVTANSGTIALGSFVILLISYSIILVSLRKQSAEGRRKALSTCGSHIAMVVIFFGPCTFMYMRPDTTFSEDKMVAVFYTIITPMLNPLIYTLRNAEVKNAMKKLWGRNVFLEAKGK
Procedure, shortened: as §1

[8] = biological target: T8, OR4X1 (Homo sapiens) (UniProt Q8NH49)
T8 sequence (whole entry): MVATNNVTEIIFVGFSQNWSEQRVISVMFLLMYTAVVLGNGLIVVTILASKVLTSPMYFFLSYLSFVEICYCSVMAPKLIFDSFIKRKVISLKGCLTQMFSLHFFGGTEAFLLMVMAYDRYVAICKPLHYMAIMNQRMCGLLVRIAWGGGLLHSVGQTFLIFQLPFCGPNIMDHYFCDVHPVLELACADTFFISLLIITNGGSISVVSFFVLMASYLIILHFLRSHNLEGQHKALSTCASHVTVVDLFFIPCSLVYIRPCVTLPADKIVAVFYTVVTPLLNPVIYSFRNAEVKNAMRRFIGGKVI
Procedure, shortened: as §1

[9] = biological target: T9, OR4X2 (Homo sapiens) (UniProt Q8NGF9)
T9 sequence (whole entry): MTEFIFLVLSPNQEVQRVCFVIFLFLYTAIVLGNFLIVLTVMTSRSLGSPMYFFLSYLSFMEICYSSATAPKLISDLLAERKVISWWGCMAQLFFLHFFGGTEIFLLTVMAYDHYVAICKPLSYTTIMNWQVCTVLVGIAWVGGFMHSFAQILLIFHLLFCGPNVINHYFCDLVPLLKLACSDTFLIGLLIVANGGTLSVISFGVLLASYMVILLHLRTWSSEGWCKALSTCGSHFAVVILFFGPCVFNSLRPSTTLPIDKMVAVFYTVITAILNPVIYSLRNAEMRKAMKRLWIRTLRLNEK
Procedure, shortened: as §1

[10] = biological target: T10, OR51A2 (Homo sapiens) (UniProt Q8NGJ7)
T10 sequence (whole entry): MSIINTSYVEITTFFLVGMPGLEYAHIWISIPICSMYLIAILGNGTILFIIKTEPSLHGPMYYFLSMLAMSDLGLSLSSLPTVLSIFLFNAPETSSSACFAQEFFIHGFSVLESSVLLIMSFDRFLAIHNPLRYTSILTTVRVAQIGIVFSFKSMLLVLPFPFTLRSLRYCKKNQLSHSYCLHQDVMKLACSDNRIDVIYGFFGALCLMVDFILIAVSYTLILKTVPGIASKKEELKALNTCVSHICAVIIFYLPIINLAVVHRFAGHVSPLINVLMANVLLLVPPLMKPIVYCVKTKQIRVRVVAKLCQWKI
Procedure, shortened: as §1

[11] = biological target: T11, OR51A4 (Homo sapiens) (UniProt Q8NGJ6)
T11 sequence (whole entry): T10 sequence (whole entry) with G59E, T94I, S97N, S167N, P227L, E235Q, G267R, M288T, K289N, W311R
Procedure, shortened: as §1

[12] = biological target: T12, OR51A7 (Homo sapiens) (UniProt Q8NH64)
T12 sequence (whole entry): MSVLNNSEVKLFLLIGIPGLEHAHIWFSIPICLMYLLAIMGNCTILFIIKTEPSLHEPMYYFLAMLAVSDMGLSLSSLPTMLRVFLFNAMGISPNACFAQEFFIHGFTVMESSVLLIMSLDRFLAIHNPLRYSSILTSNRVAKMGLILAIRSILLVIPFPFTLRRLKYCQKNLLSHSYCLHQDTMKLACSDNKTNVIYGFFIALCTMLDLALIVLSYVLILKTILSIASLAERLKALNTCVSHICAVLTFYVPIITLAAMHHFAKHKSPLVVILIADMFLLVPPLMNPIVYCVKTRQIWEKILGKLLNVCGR
Procedure, shortened: as §1

[13] = biological target: T13, OR51B2 (Homo sapiens) (UniProt Q9Y5P1)
T13 sequence (whole entry): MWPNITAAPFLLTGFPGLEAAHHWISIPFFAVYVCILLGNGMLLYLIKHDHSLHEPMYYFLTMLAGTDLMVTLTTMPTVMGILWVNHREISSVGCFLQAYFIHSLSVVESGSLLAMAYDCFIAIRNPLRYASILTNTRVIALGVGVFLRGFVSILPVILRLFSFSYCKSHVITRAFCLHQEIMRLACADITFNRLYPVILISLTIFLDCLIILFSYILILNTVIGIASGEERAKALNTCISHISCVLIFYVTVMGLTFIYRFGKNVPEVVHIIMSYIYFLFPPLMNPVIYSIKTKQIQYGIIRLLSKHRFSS
Procedure, shortened: as §1

[14] = biological target: T14, OR51B4 (Homo sapiens) (UniProt Q9Y5P0)
T14 sequence (whole entry): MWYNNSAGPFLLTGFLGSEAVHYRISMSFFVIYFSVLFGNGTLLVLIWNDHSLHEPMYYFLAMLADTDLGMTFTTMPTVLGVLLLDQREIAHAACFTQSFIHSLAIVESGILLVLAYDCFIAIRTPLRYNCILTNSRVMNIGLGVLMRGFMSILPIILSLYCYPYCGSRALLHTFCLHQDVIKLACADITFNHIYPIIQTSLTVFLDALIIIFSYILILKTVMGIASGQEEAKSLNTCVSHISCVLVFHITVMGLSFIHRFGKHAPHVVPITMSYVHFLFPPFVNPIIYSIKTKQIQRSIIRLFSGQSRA
Procedure, shortened: as §1

[15] = biological target: T15, OR51B6 (Homo sapiens) (UniProt Q9H340)
T15 sequence (whole entry): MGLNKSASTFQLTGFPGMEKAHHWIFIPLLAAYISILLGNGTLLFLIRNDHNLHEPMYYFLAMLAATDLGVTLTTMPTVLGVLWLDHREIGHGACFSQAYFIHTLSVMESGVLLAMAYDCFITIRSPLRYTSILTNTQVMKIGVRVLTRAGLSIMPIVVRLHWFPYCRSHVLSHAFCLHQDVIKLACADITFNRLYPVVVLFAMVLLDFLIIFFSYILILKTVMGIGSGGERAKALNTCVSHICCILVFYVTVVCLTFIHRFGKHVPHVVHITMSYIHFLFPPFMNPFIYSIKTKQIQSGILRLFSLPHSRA
Procedure, shortened: as §1

[16] = system: T16, OR4N2
T16 sequence (whole entry): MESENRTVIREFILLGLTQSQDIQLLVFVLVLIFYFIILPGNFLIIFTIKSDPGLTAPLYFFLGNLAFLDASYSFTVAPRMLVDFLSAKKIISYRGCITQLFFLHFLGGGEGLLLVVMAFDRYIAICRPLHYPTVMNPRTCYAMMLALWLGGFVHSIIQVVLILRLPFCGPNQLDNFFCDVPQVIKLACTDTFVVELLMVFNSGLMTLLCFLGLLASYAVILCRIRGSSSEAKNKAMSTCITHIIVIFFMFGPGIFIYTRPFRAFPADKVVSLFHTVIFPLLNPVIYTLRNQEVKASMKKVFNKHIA
Procedure, shortened: as §1

[17] = system: T17, OR4Q3 T135A
T17 sequence (whole entry): T5 sequence (whole entry) with T135A
Procedure, shortened: as §1

Measured: odorant receptor agonist call

CCC(C)CO (configuration not stated)
inactive: [1]

CCCCC(S)C(C)CO (configuration not stated)
not listed: [16] | [17]
inactive: all other assays above

CCC1OC(=O)C(O)=C1C (configuration not stated)
inactive: all assays above

CCCC(S)CCOC(C)=O (configuration not stated)
inactive: all assays above

CCC1OC(C)=C(O)C1=O (configuration not stated)
inactive: all assays above
